From ChEMBL document CHEMBL1146180, “Synthesis and evaluation of [18F] labeled pyrimidine nucleosides for positron emission tomography imaging of herpes simplex virus 1 thymidine kinase gene expression” (J Med Chem, 2006)

Tests used:
[1] = Partition coefficient, log P at pH 7.4; type: physicochemical; conditions: octanol/water
Summary of the method: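 Octanol/PBS shake-flask: 20 µL radiolabeled tracer in saline added to 0.5 mL each 1-octanol and PBS (pH 6.4, 7.0, 7.4, 8.4); vortexed 1 min, centrifuged 5 min; 20 µL of each layer weighed and 18F gamma-counted (400-550 keV). log P = log10(counts per g octanol / counts per g water).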

RG2 [2] = assay: Ratio of uptake in rat RG2TK+ cells to RG2 cells; type: ADME, cell-based
Summary of the method: (§1)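 Paired time-course uptake over 120 min in HSV1-tk transduced RG2TK+ and wild-type RG2 cells. Medium held 18F tracer (10 kBq/mL) with [3H]TdR (3.7 kBq/mL) and [14C]FIAU (0.37 kBq/mL) as references. 18F gamma-counted at once, 3H/14C by liquid scintillation 24-36 h later. Net accumulation rate, (mL medium/min)/g cells, taken from slope of (dpm/g cells)/(dpm/mL medium) vs time and normalized to TdR.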

RG2 [3] = assay: Uptake in HSV1 thymidine kinase expressing rat RG2TK+ cells; type: ADME, cell-based; summary of the method: as §1
RG2 [4] = assay: Uptake in rat RG2 cells; type: ADME, cell-based; summary of the method: as §1

| logD [1] | Ratio (RG2 [2]) | Drug uptake (RG2 [3]) [µL/min/mg] | Drug uptake (RG2 [4]) [µL/min/mg] | SMILES |
| --- | --- | --- | --- | --- |
| 0.03 | 13 | 51 | 4 | O=c1[nH]c(=O)n([C@@H]2O[C@H](CO)[C@@H](O)[C@@H]2[18F])cc1C(F)(F)F |
|  | 550 | 290 | 0.53 | O=c1[nH]c(=O)n([C@@H]2O[C@H](CO)[C@@H](O)[C@@H]2F)cc1CC[18F] |
| -0.1 | 5.7 | 274 | 48 | O=c1[nH][14c](=O)n([C@@H]2O[C@H](CO)[C@@H](O)[C@@H]2F)cc1I |
| 0.5 |  | 14 | -1 | CCCc1cn([C@@H]2O[C@H](CO)[C@@H](O)[C@@H]2[18F])c(=O)[nH]c1=O |
|  | 6.9 | 22 | 3.2 | Nc1nc(=O)c2ncn(CCC(CO)C[18F])c2[nH]1 (stereo not drawn) |
|  | 19 | 7.7 | 0.4 | Nc1nc(O)c2ncn(COC(CO)C[18F])c2n1 (stereo not drawn) |
| 1.02 |  | 35 | -1 | O=c1[nH]c(=O)n([C@@H]2O[C@H](CO)[C@@H](O)[C@@H]2[18F])cc1/C=C/Br |
